Hits are enriched below; roughly 1.7% of the tested compounds scored in any of these assays.
LMPTP block: LMPTP phosphatase inhibitors, primary screen, biochemical, fluorescence intensity, uHTS; inhibition, % at 20 µM; 0.22% of 360,000 active; Low molecular weight phosphotyrosine protein phosphatase (Homo sapiens), P24666; recombinant LMPTP-A, OMFP fluorogenic substrate;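 active means compounds that cut the enzyme signal by at least half of the control window in the single-dose screen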
Target sequence (P24666 whole entry, looked up): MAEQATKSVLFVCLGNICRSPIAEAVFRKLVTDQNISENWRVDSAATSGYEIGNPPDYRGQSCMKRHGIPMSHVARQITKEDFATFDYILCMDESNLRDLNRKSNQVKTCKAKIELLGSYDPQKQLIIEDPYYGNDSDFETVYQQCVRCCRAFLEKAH
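Test system: LMPTP-A phosphatase enzyme. Amount: LMPTP-A at 0.625 nM final in the reaction. Reagent: OMFP substrate, 400 µM final. Times: 50 min at room temperature. Signal: endpoint fluorescence intensity from OMFP dephosphorylation. Read-out basis: % inhibition. Benchmarks: no-enzyme and uninhibited controls.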
DNMT1 block: human DNMT1 methyltransferase inhibitors, primary screen, biochemical, molecular beacon, fluorescence, HinP1I cleavage, uHTS. 0.83% of 360,000 active. AID 588458, 2011. DNA (cytosine-5)-methyltransferase 1 (Homo sapiens), P26358. inhibition (reported as % activation of signal), % at 10 µM; in the data active means inhibition above about 50%
SUMO1 PPI mod: modulators of SUMO1 protein-protein interactions, primary screen, biochemical, uHTS. Small ubiquitin-related modifier 1 (Homo sapiens), P63165. SUMO1 binding to a labelled peptide, TR-FRET, 1 h. inhibition, % at 20 µM. 0.33% of 360,000 active. AID 602429, 2012; in the data active means inhibition above about 37%
Target sequence (P63165 whole entry, looked up): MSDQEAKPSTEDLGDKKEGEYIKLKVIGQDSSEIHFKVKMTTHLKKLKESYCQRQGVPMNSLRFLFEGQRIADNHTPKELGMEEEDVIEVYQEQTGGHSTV
Scp1 inh: Scp-1 phosphatase inhibitors, primary screen, biochemical, colorimetric, uHTS; Carboxy-terminal domain RNA polymerase II polypeptide A small phosphatase 1 (Homo …; Recombinant Scp1, phosphopeptide, malachite green phosphate absorbance; inhibition, % at 20 µM; 0.88% of 340,000 active;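 active means inhibition above about 50% at 20 µM, limit read from the data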
Target sequence (Q9GZU7 76-261 limits assumed): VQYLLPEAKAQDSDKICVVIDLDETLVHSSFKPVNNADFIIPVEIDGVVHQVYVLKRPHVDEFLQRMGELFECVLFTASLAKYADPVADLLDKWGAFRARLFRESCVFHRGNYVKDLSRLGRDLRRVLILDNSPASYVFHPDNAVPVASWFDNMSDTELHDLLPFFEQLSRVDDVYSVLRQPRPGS
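Test system: SCP-1 phosphatase catalytic domain, residues 76-261; measured by: colorimetric phosphate reagent with accelerator and stabiliser, absorbance at 630 nm; timing: enzyme reaction 45 min at room temperature, colour 5 min, stabilisation 30 min; also added: Phosphorylated 17-residue peptide substrate; compound dosing: one concentration, 20 µM, with 1.0% DMSO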
STEP inh: STEP phosphatase inhibitors, primary screen, biochemical, fluorescence intensity, uHTS | Tyrosine-protein phosphatase non-receptor type 5 (Homo sapiens), P54829 | recombinant STEP, OMFP fluorogenic substrate | inhibition, % at 20 µM | AID 588621, 2011 | 0.25% of 360,000 active;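 active means inhibition at 20 µM, scaled per plate between control wells, above about 37%, limit read from the data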
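Assay system: isolated STEP enzyme / Timing: 20 min at room temperature, dark / Doses: 20 µM, 1% DMSO / Technique: fluorescence intensity, excitation 480 nm, emission 540 nm / Reagent: fluorogenic phosphatase substrate OMFP at 25 µM final / Measure: percent inhibition scaled to no-enzyme and uninhibited-enzyme controls, plate-pattern corrected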
DNMT1 confirm: DNMT1 methyltransferase inhibitor retest, confirmation, biochemical, molecular beacon, fluorescence, single concentration | shares compounds with DNMT1 block | DNMT1 molecular beacon HinP1I cleavage | inhibition, % at 10 µM | 8% of 2,300 active;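 active means average inhibition of at least 30% in the single-concentration confirmation test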
Beacon interf: counter-screen for DNMT1 inhibitors: spectral interference | shares compounds with DNMT1 block | DNMT1 molecular beacon spectral interference counterscreen, fluorescence 485/520 | activation (fluorescence interference), % at 10 µM | 1% of 2,300 active;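 active means activation of at least 30% at 10 µM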;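 further: DNMT1 catalytic domain with a HinP1I cleavage step and a FAM/dabcyl DNA beacon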
A number is an active result; 0 = inactive; - = not tested or not shown; ! = not confirmed by another sample.

SMILES	LMPTP block	DNMT1 block	SUMO1 PPI mod	Scp1 inh	STEP inh	DNMT1 confirm	Beacon interf
COc1ccc(/C=C(\C#N)C(=O)Nc2cc(C)c(Cl)cc2OC)cc1O	0	70	0	0	0	0	0
O=C(C[C@H]1C/C=C\C[C@H](NC(=O)OCC2c3ccccc3-c3ccccc32)C(=O)OC[C@H](Cc2ccccc2)NC1=O)N[C@H](CO)Cc1ccccc1	0	51	0	0	0	0	0
Cc1ccccc1OCCCC(=O)Nc1nncs1	0	0	0	0	0	-	-
O=C(CCCSCCCC(=O)NN=Cc1ccccc1)NN=Cc1ccccc1	0	0	0	0	0	-	-
O=C(Nc1ccc(N2CCN(c3ccc(C(F)(F)F)cn3)CC2)nc1)c1cccs1	0	51.8	0	0	0	0	0
CCc1ccccc1N(C(=O)c1snc(C(N)=O)c1N)C(C(=O)NCC1CCCO1)c1ccc(C)o1 (stereo not drawn)	0	0	0	0	0	-	-
O=C(Nc1ccc(NC(=O)c2sc3ccccc3c2Cl)cc1Cl)c1ccco1	0	75	0	0	0	0	0
CC1(C)CC(NC(=O)c2ccc(F)cc2)CC(C)(C)N1	0	0	0	-	0	-	-
Cn1ncn2c(=O)c3c(nc12)-c1ccccc1CC31CCCC1	0	85	0	0	0	0	0
Clc1ccc(-c2nc(NCCCN3CCOCC3)c3ccccc3n2)cc1	0	0	0	0	0	-	-
Cn1c(Cc2ccccc2)nnc1SCC(=O)Nc1ccc(N2CCOCC2)cc1	0	0	0	0	0	-	-
Cc1ccc(-c2cc(-c3ccccc3O)nc(N/N=C/c3cccnc3)n2)cc1	0	52	0	0	0	0	0
CCC1SC(=Nc2cccc(C)c2)NC1=O (stereo not drawn)	0	0	0	0	0	-	-
CSc1ncnc2c1ncn2CCCNCc1ccc(C)o1	0	0	0	-	0	-	-
COc1ccc(NC(=O)c2cc3ccc4c5ccccc5[nH]c4c3cc2O)cc1	0	0	0	0	0	-	-
Cc1ccc(C(=O)Nc2nc(-c3ccc([N+](=O)[O-])cc3)cs2)o1	0	51.4	0	0	0	0	0
O=C(Nc1ccc(Cl)cn1)c1cc2c(s1)-c1ccccc1OC2	0	56	0	0	0	0	0
COc1ccc(N(CC(=O)NCCSCc2ccco2)S(=O)(=O)c2ccccc2)cc1	0	76	0	0	0	0	0
CC(C)OCCCn1c(=N)c(C(N)=S)cc2c(=O)n3ccccc3nc21	0	64	0	0	0	0	0
Cc1ccc(-c2cc(-c3ccco3)c(C#N)c(=O)[nH]2)cc1	49	58	0	0	0	0	0
c1ccc2c(N3CCCCC3)nc(N3CCCCC3)nc2c1	0	0	0	0	0	-	-
CCCCCCCC(=O)N1CCN(c2cc3c(cc2F)c(=O)c(C(=O)O)cn3CC)CC1	0	0	0	0	0	-	-
O=C(NCCO)c1ccc2nc(-c3ccco3)c(-c3ccco3)nc2c1	0	58	44	0	0	0	0
Cc1ccc(NC2=C/C(=N\S(=O)(=O)c3cccs3)c3ccccc3C2=O)c(C)c1	0	0	0	0	0	-	-
COC(=O)[C@H](Cc1ccccc1)N1C/C=C\COc2c(Cl)cc(Cl)cc2S1(=O)=O	0	82	0	0	0	0	0
SMILES	LMPTP block	DNMT1 block	SUMO1 PPI mod	Scp1 inh	STEP inh	DNMT1 confirm	Beacon interf
CC(C)(C)c1ccc(OCC(=O)Nc2ccc(-c3nc4cccnc4o3)cc2)cc1	0	55	0	0	0	0	0
Cc1ccnc(NC(=O)CCC(=O)N(CC(=O)NCc2ccc(F)cc2)c2ccc(F)cc2)c1	0	73	0	0	0	0	0
Cc1cc2c(c(=O)n1Cc1cccnc1)C(Cc1ccccc1)C(C#N)=C(N)O2 (stereo not drawn)	0	56.1	0	0	0	0	0
O=C(O)c1cc(S(=O)(=O)N2CCOCC2)c[nH]1	0	0	0	0	0	-	-
O=C(CC1Oc2ccccc2NC1=O)NC1CC1 (stereo not drawn)	0	97	0	-	0	0	0
O=C(Nc1nc(-c2ccco2)c(-c2ccco2)s1)c1c(F)cccc1Cl	0	69.7	0	0	0	0	0
NS(=O)(=O)c1ccc(N=Nc2ccc(O)c3ncccc23)cc1	0	0	0	0	0	-	-
CCCc1nc2sc3c(=O)n(N)cnc3c2c2c1CCCC2	0	0	0	0	0	-	-
CN(/N=C\c1ccc(O)c(O)c1)c1nc(-c2ccccc2)cc(-c2ccccc2)n1	0	0	0	0	0	-	-
CCOC(=O)CN1C(=O)S/C(=C\c2ccc(-c3cccc(C(=O)O)c3C)o2)C1=O	0	0	0	0	0	-	-
O=C(/C=C/c1ccc2c(c1)OCO2)NCCS(=O)(=O)N1CCN(c2ccccc2)CC1	0	71	0	-	0	0	0
CN(C(=O)COC(=O)c1ccccc1Cc1ccccc1)c1c(N)n(Cc2ccccc2)c(=O)[nH]c1=O	0	89	0	0	0	0	0
COc1cccc(CN2C(=O)[C@@H]3Cc4c([nH]c5ccccc45)C(C)(C)N3C2=O)c1	0	0	0	0	0	-	-
COCCNCCCCSc1ccc(Cl)cc1	0	75	0	0	0	0	0
Cc1ccc(NC(=O)COC(=O)c2cc(C)nc3ccccc23)c([N+](=O)[O-])c1	0	64	0	0	0	0	0
COc1ccc(CN2CCC3CC2c2cc(Cl)ccc23)cc1 (stereo not drawn)	0	0	0	0	0	-	-
Cc1cc(C)n2c(Nc3c(C)cccc3C)c(CC(C)C)nc2n1	0	-	0	-	-	-	-
CCC(C)NC(=O)COC(=O)c1ccccc1OCC(=O)Nc1ccc(Br)cc1 (stereo not drawn)	0	50.9	0	0	0	0	0
O=C(NCc1ccccc1F)C1CC(=O)N(Cc2ccco2)C1 (stereo not drawn)	0	0	0	-	0	-	-
Cc1ccccc1S(=O)(=O)NC(=O)C1(C)CCN1C(=O)C1CCCCC1 (stereo not drawn)	0	0	0	-	0	-	-
COC(=O)CCC(=O)OC1(C)C(=O)C2=COC(c3ccc(OC)cc3)=CC2=C(Br)C1=O (stereo not drawn)	-	-	-	0	-	-	-
COc1ccc2oc(=O)c(C(=O)NCc3ccccc3)cc2c1	0	51	0	0	0	0	0
O=C(Cc1cccc(NC(=O)C2CCCN(C(=O)C3CC3)C2)c1)Nc1cccc(C(=O)N2CCOCC2)c1 (stereo not drawn)	0	0	0	0	0	-	-
